Assay outcomes from PubChem BioAssay.
Sampled rows, rich in hits. Any-hit rate of the full collection: about 2.9%.
SENP7 block – SENP7 protease inhibitors, primary screen, biochemical, luminescence, uHTS. AID 434973, 2010. 1.5% of 330,000 active. recombinant SENP7, Z-RLRGG-aminoluciferin luminescence, 40 min. inhibition, % at 5 µM. Sentrin-specific protease 7 (Homo sapiens), Q9BQF6;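 active = inhibition above about 50% at the single test dose, limit read from the data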;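 also: plate controls were DMSO with enzyme for no effect and no enzyme buffer wells for full effect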
Target sequence (Q9BQF6 706-1050 limits assumed): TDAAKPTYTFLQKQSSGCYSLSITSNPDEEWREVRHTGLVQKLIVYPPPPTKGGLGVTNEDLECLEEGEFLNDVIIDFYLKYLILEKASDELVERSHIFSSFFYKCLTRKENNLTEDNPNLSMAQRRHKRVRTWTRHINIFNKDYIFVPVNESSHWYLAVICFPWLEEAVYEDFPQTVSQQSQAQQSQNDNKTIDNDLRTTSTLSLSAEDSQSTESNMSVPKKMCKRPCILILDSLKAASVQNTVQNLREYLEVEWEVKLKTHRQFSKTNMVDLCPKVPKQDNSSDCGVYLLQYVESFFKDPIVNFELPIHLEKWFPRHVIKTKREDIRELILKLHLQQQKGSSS
SENP8 block-1 – SENP8 protease inhibitors, primary screen, biochemical, luminescence; 1.2% of 330,000 active; purified SENP8, Z-RLRGG-aminoluciferin cleavage; AID 2540, 2010; inhibition, % at 10 µM; in the data active = inhibition above about 50%
Target sequence (Q96LD8 whole entry, looked up): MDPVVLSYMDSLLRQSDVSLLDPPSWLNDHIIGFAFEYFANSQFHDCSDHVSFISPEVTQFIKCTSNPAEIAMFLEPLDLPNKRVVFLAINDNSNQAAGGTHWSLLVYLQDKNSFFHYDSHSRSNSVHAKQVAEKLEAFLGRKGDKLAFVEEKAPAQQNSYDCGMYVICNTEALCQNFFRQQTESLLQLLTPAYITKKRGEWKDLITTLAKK
SENP1 FRET inh – human SENP1 catalytic domain inhibitors, primary screen, biochemical, FRET, uHTS; Sentrin-specific protease 1 (Homo sapiens), Q9P0U3; recombinant SENP1 catalytic domain, CyPet-SUMO1-YPet FRET cleavage; inhibition, % at 10 µM; 0.21% of 360,000 active;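 active = inhibition at least 30% at 10 µM, raw YFP signal under a set limit, fluorescence ratio 0.5 to 1.5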;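 also: 0% = enzyme with DMSO and 100% = no enzyme wells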
Target sequence (Q9P0U3 419-644 limits assumed): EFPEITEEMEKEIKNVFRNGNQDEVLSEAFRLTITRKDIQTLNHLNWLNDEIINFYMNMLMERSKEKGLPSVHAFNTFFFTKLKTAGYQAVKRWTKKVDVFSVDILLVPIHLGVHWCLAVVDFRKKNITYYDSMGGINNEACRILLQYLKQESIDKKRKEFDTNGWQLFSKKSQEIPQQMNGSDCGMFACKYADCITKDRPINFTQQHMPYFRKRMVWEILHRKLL
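Controls: no-enzyme wells low, DMSO-plus-enzyme wells high control. Test system: human recombinant His6-tagged SENP1 catalytic domain enzyme. Reagent: SFCypet-SUMO1-SFYpet FRET protein substrate, 25 nM final. Doses: one dose per compound, 10 µM, 0.5% DMSO. Detection: FRET, CFP and YFP emission. Timing: 50 min reaction at room temperature.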
SENP8 block-2 – human SENP8 protease inhibitors, primary screen, biochemical, fluorescence, Nedd8 protein substrate, uHTS; Sentrin-specific protease 8 (Homo sapiens), Q96LD8; recombinant SENP8; inhibition, % at 20 µM; 0.64% of 360,000 active; in the data active = inhibition mostly above about 40%, no sharp cut-off; inactive = mostly below about 27%
SENP6 inh – SENP6 protease inhibitors, primary screen, biochemical, luminescence, uHTS; Sentrin-specific protease 6 (Homo sapiens), Q9GZR1; Recombinant SENP6 catalytic domain, aminoluciferin luminescence; inhibition, % at 10 µM; 1.8% of 330,000 active; AID 2599, 2010;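 active = inhibition above about 50% at the single tested dose, limit read from the data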;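 also: plate controls were DMSO wells with enzyme for no effect and DMSO wells lacking enzyme for full effect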
Apaf-1 inh – inhibitors of human Apaf-1 apoptosome, primary screen, biochemical, DEVD-Rh110 fluorescence, uHTS | Apoptotic protease-activating factor 1 (Homo sapiens), O14727 | reconstituted apoptosome caspase-3 activity | inhibition, % at 20 µM | 0.71% of 330,000 active | AID 489030, 2010; active = inhibition of at least 40% at 20 µM;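 also: plate controls were DMSO wells for no effect and DEVD-CHO caspase inhibitor wells for full effect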
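Material: reconstituted apoptosome with Apaf-1, cytochrome c, caspase-9, procaspase-3, dATP / Buffer or medium: pH 7.5 Hepes buffer with CHAPS, BSA, DTT / Also added: cytochrome c with DEVD-Rh110 / Schedule: compound with Apaf-1, dATP, procaspase-3 30 min, then 50 min reaction, room temperature / Technique: rhodamine 110 fluorescence at Ex 480/Em 540 nm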
SENP8 conf-1 – SENP8 protease inhibitors, retest, confirmation, biochemical, luminescence, single concentration. shares compounds with SENP7 block. Recombinant SENP8, Z-RLRGG-aminoluciferin luminescence, 60 min. inhibition, % at 12.5 µM. 40% of 6,200 active. AID 488912, 2010;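 active = mean inhibition across replicates above about 50%, limit read from the data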
SENP6 confirm – SENP6 protease inhibitors, confirmation, biochemical, luminescence, single concentration. AID 488915, 2010. recombinant SENP6, Z-RLRGG-aminoluciferin luminescence. shares compounds with SENP7 block. 58% of 6,200 active. inhibition, % at 12.5 µM
SENP7 conf – SENP7 protease inhibitors, retest, confirmation, biochemical, luminescence, single concentration; shares compounds with SENP7 block; 69% of 6,200 active; recombinant SENP7, Z-RLRGG-aminoluciferin luminescence, 40 min; AID 488917, 2010; inhibition, % at 12.5 µM
Casp3 select – caspase-3 protease inhibitors, confirmation, selectivity assay for SENP inhibitor project, biochemical, single concentration; inhibition, % at 12.5 µM; 60% of 6,200 active; purified caspase-3, Z-DEVD-aminoluciferin luminescence, 60 min; AID 488918, 2010; shares compounds with SENP7 block;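 active = mean inhibition above about 50%, limit read from the data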;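 also: plate controls were enzyme with DMSO for no effect and wells without caspase-3 for full effect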
SENP luc ctr – luminescence interference (SENP counter-screen); shares compounds with SENP7 block; 39% of 6,200 active; inhibition, % at 12.5 µM; Pre-incubated SENP8/Z-RLRGG-aminoluciferin, luciferase luminescence interference;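 active = mean inhibition above about 50% when retested at one dose, limit read from the data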;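 also: plate controls were DMSO wells with completed reaction for no effect and substrate without enzyme for full effect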
Apaf-1 inh conf2 – Apaf-1 inhibitors, single-dose retest, confirmation, biochemical, fluorescence, DEVD-Rh110, 20 µM; shares compounds with Apaf-1 inh; reconstituted apoptosome, caspase-3 DEVD-Rh110 fluorescence; inhibition, % at 20 µM; 25% of 1,800 active;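 active = mean inhibition of at least 40% at 20 µM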;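 also: plate controls were DMSO wells for no effect and DEVD-CHO caspase inhibitor control wells for full effect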
Rh110 interf inh – Rh110 fluorescence interference by putative Apaf-1 inhibitors, confirmation, artefact control for Apaf-1 inhibitor project, biochemical, 20 µM; 1,800 tested, under 10 active; quenched caspase reaction; activation (fluorescence interference), % at 20 µM; shares compounds with Apaf-1 inh;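 active = signal rise of 40% or more at 20 µM, treated as a fluorescence artifact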
Apaf1 inh interf – fluorescence interference of Apaf-1 inhibitor hits, dose response, artefact control for Apaf-1 inhibitor project. shares compounds with Apaf-1 inh. fluorescence interference counterscreen, Apaf-1 assay format. IC50, µM. 460 tested, under 10 active. AID 588538, 2011; call rule not given here
SENP8 conf-2 – human SENP8 protease inhibitors, confirmation, biochemical, Nedd8 protein substrate, single concentration; inhibition, % at 25 µM; 15% of 1,400 active; purified SENP8, Nedd8-AMC/pro-Nedd8 cleavage fluorescence, 30 min; AID 624319, 2012; shares compounds with SENP8 block-2; in the data active = inhibition mostly above about 39%, no sharp cut-off; inactive = mostly below about 34%
SENP1 inh conf – human SENP1 catalytic domain inhibitors, confirmation, biochemical, FRET endpoint, single concentration; inhibition, % at 10 µM; 34% of 520 active; AID 651678, 2012; recombinant SENP1, CyPet-SUMO1-YPet FRET cleavage; shares compounds with SENP1 FRET inh; in the data active = inhibition mostly above about 35%, no sharp cut-off; inactive = mostly below about 32%;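 also: 0% = enzyme with DMSO and 100% = no enzyme control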
SENP1 kin conf – human SENP1 catalytic domain inhibitors, confirmation, biochemical, kinetic FRET, single concentration; recombinant SENP1, CyPet-SUMO1-YPet FRET kinetic cleavage; inhibition, % at 10 µM; 26% of 520 active; shares compounds with SENP1 FRET inh; AID 651690, 2012; in the data active = inhibition mostly above about 32%, no sharp cut-off; inactive = mostly below about 29%;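 also: 0% = DMSO with enzyme and 100% = no enzyme substrate only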
* marks the source's active call; other numbers are inactive results; / = no result shown.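 The calls were made as follows, unless noted: active = mean inhibition above about 50% in the one-dose retest (limit read from the data); inactive = the rest.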

SMILES	SENP7 block	SENP8 block-1	SENP1 FRET inh	SENP8 block-2	SENP6 inh	Apaf-1 inh	SENP8 conf-1	SENP6 confirm	SENP7 conf	Casp3 select	SENP luc ctr	SENP8 conf-2	others
Oc1cc(NCCN2CCOCC2)cc2cccnc12	64.1*	61.1*	-4.7	64.3*	73.7*	92.3*	40.5	76.4*	40.4	95.3*	3.7	90.7*	Apaf-1 inh conf2=79.6*;Rh110 interf inh=-3.8;Apaf1 inh interf=>100
CCc1nc2c(OCC(=O)c3ccc(F)cc3)cccn2c1N(C)C(=O)c1ccc(OC)cc1	/	/	-2.3	10.4	/	/	/	/	/	/	/	/
Cc1c(NC(=O)C(C)OC(=O)c2ccc([N+](=O)[O-])s2)c(=O)n(-c2ccccc2)n1C (stereo unspecified)	15.3	53.9*	3.2	48.1*	58.3*	24.2	47.1	79.4*	28.3	6.8	-16.5	73.0*
CC[C@H](C)[C@@H](C(=O)NCCCCCCCCCCC(=O)N1CCN(C(=O)OC(C)(C)C)CC1)n1cc(CCCCCNC(=O)OC(C)(C)C)nn1	8.4	2.8	0.8	7.9	2.5	5.5	/	/	/	/	/	/
C[n+]1cccc2c(Br)ccc([O-])c21	86.6*	93.5*	8.1	116.8*	95.1*	98.2*	11.2	39.7	17.2	5.5	-1.4	69.2*	Apaf-1 inh conf2=63.9*;Rh110 interf inh=6.6;Apaf1 inh interf=>100
Nc1ccc(N2CCCCC2)c2nonc12	25.1	58.4*	13.2	80.2*	90.4*	97.1*	29.6	56.1*	19.5	-3.0	-3.0	69.7*
C=CCn1c(SCC(=O)Nc2cccc(S(N)(=O)=O)c2)nnc1C1CCCCC1	2.2	-8.9	0.9	4.1	4.1	2.1	/	/	/	/	/	/
CC(C)c1ccc([C@@H]2O[C@H](C)CC3=C2C(=O)OC(C)(C)O3)cc1	/	/	-0.6	6.8	/	/	/	/	/	/	/	/
Cc1[nH]n(-c2ccccc2)c(=O)c1-c1ccccc1	4.9	2.2	-3.3	12.4	5.2	3.2	/	/	/	/	/	/
Nc1scc2c(C(=O)N/N=C/c3ccc(Cl)cc3)nn(-c3ccccc3)c(=O)c12	9.2	24.8	9.6	68.6*	50.1*	42.4*	21.1	25.9	18.0	24.2	-3.2	86.4*
Cc1cccc(-c2noc(-c3cc4ccccc4oc3=O)n2)c1	81.5*	0.2	51.1*	-488.0	11.5	10.8	19.7	21.2	21.0	37.9	2.7	/	SENP1 inh conf=-0.2;SENP1 kin conf=6.4
CC1(C(=O)NC2CCCC2)CCC(=O)N1C1CCN(Cc2ccccc2)CC1 (stereo unspecified)	/	/	2.5	10.6	/	/	/	/	/	/	/	/
CC1CCN(C(=O)c2[nH]cnc2C(=O)N2CCN(c3ccccc3)CC2)CC1	10.8	2.9	-0.6	6.0	19.5	-6.2	/	/	/	/	/	/
O=C(COc1ccc(Br)cc1)N1CCN(c2ncccn2)CC1	-2.0	-1.7	-1.4	-14.9	8.2	3.7	/	/	/	/	/	/
COc1cccc(NC(=S)/C(=C(\[O-])c2ccc(OC(F)F)cc2)[n+]2ccccc2)c1	9.4	0.1	-8.7	61.4*	52.5*	25.0	8.7	40.6	1.2	18.9	4.7	70.0*
O=C(N/N=C1\C/C(=N\NC(=O)c2ccncc2)c2ccccc21)c1ccncc1	36.6	63.9*	22.0	98.1*	84.8*	93.4*	-15.6	42.0	8.6	36.6	7.6	94.7*	Apaf-1 inh conf2=60.3*;Rh110 interf inh=7.1;Apaf1 inh interf=>100
CN(C)C(CNS(=O)(=O)c1ccc2ccccc2c1)c1ccccc1 (stereo unspecified)	-3.2	0.7	-1.2	9.1	-2.5	-8.3	/	/	/	/	/	/
Cc1[nH][nH]c(=O)c1C(c1c(C)[nH][nH]c1=O)c1cn(Cc2cccc3ccccc23)c2ccccc12	23.7	42.3	5.5	86.2*	57.2*	94.8*	2.6	37.7	16.7	-1.3	-3.9	84.8*	Apaf-1 inh conf2=50.9*;Rh110 interf inh=11.1;Apaf1 inh interf=>100
COc1cc(C=O)ccc1OCc1cccc(Br)c1	22.7	-2.9	0.8	3.4	34.0	11.8	/	/	/	/	/	/
CC(C)Oc1cccc(C(=O)Nc2nnc([C@H]3C[C@H](O)[C@@H](CO)O3)s2)c1	/	/	8.7	0.9	/	/	/	/	/	/	/	/
